Experimental data of several laboratories.
Protocols differ between the studies behind these lines.
Target: Serine/threonine-protein kinase WNK1 (WNK1, Homo sapiens, UniProt Q9H4A3)

CC(C)(O)c1cncc(-c2nc3ccc(F)cc3n2C2CC2)c1
remaining binding (cell-free assay; competition with immobilised ligand; 1 µM): 100%

CN(C)c1nccc(-c2cnn3ncccc23)n1
remaining binding (binding; 1 µM): 100%

O=C1NC(c2ccccn2)Sc2ccccc21 (stereo not drawn)
remaining binding (cell-free assay; competition with immobilised ligand; 1 µM): 91%

Cc1cnc(Nc2ccc(C(=O)N3CCC(N4CCCC4)CC3)cc2)nc1-c1cc2ccccc2s1
remaining binding (binding; competition with immobilised ligand; 1 µM): 90%

COc1cnc(Nc2cccc(S(N)(=O)=O)c2)nc1N1CCN(c2ccccc2)C(=O)C1
remaining binding (binding; competition with immobilised ligand; 1 µM): 0%

c1cnn2ncc(-c3ccnc(N4CCC45COC5)n3)c2c1
remaining binding (binding; 1 µM): 100%

CN(C)C(=O)Cn1cc(-c2nc([C@@](C)(c3ccc(-c4cnc(N)nc4)cc3)C3CC3)no2)cn1
remaining binding (cell-free assay; competition with immobilised ligand; 1 µM): 94%

c1cncc(-c2cccc(Nc3nccc(NC4CCCCC4)n3)c2)c1
remaining binding (binding; competition with immobilised ligand; 10 µM): 87%

COc1ncc2cc3ccccc3nc2c1C#N
remaining binding (cell-free assay; competition with immobilised ligand; 5 µM): 95%

CN(CCCC(F)(F)F)c1nccc(-c2cnn3ncccc23)n1
remaining binding (binding; 1 µM): 100%

O=C(NCC1CCOCC1)c1n[nH]cc1NC(=O)c1c(F)cccc1F
remaining binding (binding; competition with immobilised ligand; 1 µM): 100%

Cc1nccc(COC(=O)N2C[C@@H]3[C@@H](CNC(=O)c4ccc5[nH]nnc5c4)[C@@H]3C2)n1
remaining binding (cell-free assay; competition with immobilised ligand; 1 µM): 86%

O=C(NCCCN1CCOCC1)c1ccc(Nc2nccc(-c3cc4ccccc4s3)n2)cc1
remaining binding (binding; competition with immobilised ligand; 1 µM): 98%

FC(F)(F)Oc1cccc(-c2cnc3ccc(-c4ccncc4)nn23)c1
remaining binding (binding; competition with immobilised ligand; 5 µM): 79%

CN(C)c1nccc(-c2cnc3ncccn23)n1
remaining binding (binding; 1 µM): 100%

Cc1cc(-n2nc(Cc3cc(F)cc(C(F)(F)F)c3)nc2C)ccc1C(N)=O
remaining binding (cell-free assay; competition with immobilised ligand; 1 µM): 100%

F[C@@H]1CCN(c2nccc(-c3cnn4ncccc34)n2)C1
remaining binding (binding; 1 µM): 100%

COc1cnc(Nc2cccc(S(N)(=O)=O)c2)nc1N1CCN(c2ccccc2)CC1
remaining binding (binding; competition with immobilised ligand; 1 µM): 88%
